The target in data set [1] is Cytochrome P450 2D6 (Homo sapiens, UniProt P10635). Kind of data set: Inhibition of human CYP2D6 by fluorescence assay. Type of data set: ADME. In outline: (§1)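 Recombinant human CYP bactosomes (0.1 mg/mL) in 50 mM potassium phosphate pH 7.4, preincubated 10 min at 37 °C with test compound (0.1-10 μM, 7 concentrations) and fluorogenic substrate. Substrates: ethoxyresorufin 0.5 μM (1A2), FCA 50 μM (2C9), BMC 10 μM (2C19), MMC 10 μM (2D6), DEF 1 μM or 7-BQ 25 μM (3A4). Reaction started with NADPH regenerating system; metabolite formation read over 10 min. IC50 from percent of control rate; miconazole control; triplicate.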

Data set [2] deals with T1, Glutamate receptor 2 (Homo sapiens, UniProt P42262). Kind of data set: Allosteric modulation of human recombinant GluA2 receptor flip isoform expressed in HEK293 cells assessed as potentiation of glutamate-induced calcium influx by Fluo-4/FLIPR method. It is filed as cell-based. In outline:
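Stable GluA2 flip (unedited) cell line grown in DMEM/F12 with 10% FBS and seeded to confluence 2-3 days before use. Cells washed in HEPES buffer (pH 7.3) and loaded with 2 μM Fluo-4 AM for 60 min at room temperature. On FLIPR, compound was added 5 min before 100 μM glutamate. pEC50 and asymptotic maximum are relative to the maximal response to cyclothiazide, n ≥ 3.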

Data set [3] concerns the target T2, Cytochrome P450 1A2 (Homo sapiens, UniProt P05177).
T2 sequence (P05177 whole entry): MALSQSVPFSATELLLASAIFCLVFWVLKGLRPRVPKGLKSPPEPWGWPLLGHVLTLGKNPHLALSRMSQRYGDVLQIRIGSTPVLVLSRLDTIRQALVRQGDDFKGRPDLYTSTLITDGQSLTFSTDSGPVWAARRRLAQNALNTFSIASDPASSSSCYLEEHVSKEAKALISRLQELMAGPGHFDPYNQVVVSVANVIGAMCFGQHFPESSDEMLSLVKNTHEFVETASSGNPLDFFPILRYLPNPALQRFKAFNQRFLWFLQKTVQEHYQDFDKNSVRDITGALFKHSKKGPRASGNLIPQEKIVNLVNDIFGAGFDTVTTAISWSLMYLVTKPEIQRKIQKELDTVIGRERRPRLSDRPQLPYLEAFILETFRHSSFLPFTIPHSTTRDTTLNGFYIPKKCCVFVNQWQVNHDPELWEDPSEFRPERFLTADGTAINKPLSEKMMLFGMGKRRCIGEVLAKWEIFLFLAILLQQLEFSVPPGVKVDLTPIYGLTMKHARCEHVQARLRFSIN
Put plainly: Inhibition of human CYP1A2 by fluorescence assay. Type of data set: ADME. In outline: as §1

A short description of data set [4]: Cmax in rat blood at 3 mg/kg, po. It is filed as ADME, organism-based. Details: dose 3 mg/kg, route oral. The note with it: whole blood.
For data set [5], the target named is Cytochrome P450 2C9 (Homo sapiens, UniProt P11712). Kind of data set: Inhibition of human CYP2C9 by fluorescence assay. Type of data set: ADME. The essentials:
as §1

Data set [6] has as its system Brain. Put plainly: Brain tissue binding in rat at 3 mg/kg, po. Details: dose 3 mg/kg, route oral. Type of data set: ADME, organism-based. The note with it: in vivo.
Data set [7] is described as follows: Kinetic solubility of the compound in phosphate buffered saline of pH 7.4. Type of data set: physicochemical. In outline:
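Kinetic solubility: 10 mM DMSO stock, 5 μL diluted to 100 μL with pH 7.4 phosphate-buffered saline, equilibrated 1 h at room temperature, filtered, filtrate quantified by calibrated flow-injection chemiluminescent nitrogen detection.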

Data set [8] can be described thus: Blood Clearance in rat at 3 mg/kg, po. The conditions noted are these: whole blood. On the set-up: dose 3 mg/kg, route oral. It is filed as ADME, organism-based. In outline: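 Rats dosed orally at 3 mg/kg; blood sampled via the hepatic portal vein and heart. Estimated clearance derived from in vivo hepatic extraction, taking rat liver blood flow as 85 (mL/min)/kg.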

The nature of data set [9]: Distribution coefficient, log D of the compound at pH 7.4. It is filed as physicochemical. The note with it: octanol/water.
In data set [10] the test system is Brain. Kind of data set: Drug level in Lister Hooded rat assessed per gram of tissue at 0.3 mg/kg, ip. It is filed as ADME, organism-based. Details: dose 0.3 mg/kg, route intraperitoneal. The note with it: in vivo. In outline:
(§2)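 Male Lister Hooded rats (n = 9-12/group) tested for reversal of a 24 h delay-induced deficit in novel object recognition. Significant doses flagged. Brain concentrations measured in the study animals at the end of the test.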

The subject of data set [11] is Brain. Put plainly: Drug level in Lister Hooded rat assessed per gram of tissue at 3 mg/kg, ip. It is filed as ADME, organism-based. Details: dose 3 mg/kg, route intraperitoneal. The note with it: in vivo. The essentials: as §2
The nature of data set [12]: Plasma protein binding in rat at 3 mg/kg, po. Type of data set: ADME, organism-based. Details: dose 3 mg/kg, route oral. The note with it: read-out: PPB (converted).
Data set [13] has as its system Rattus norvegicus. Kind of data set: Cognitive enhancing effect in Wistar rat assessed as reversal of scopolamine-induced amnesic deficit at 30 mg/kg, ip by passive avoidance test.
Data set [14] relates to Brain. Kind of data set: Drug level in Lister Hooded rat assessed per gram of tissue at 150 mg/kg, ip. Type of data set: ADME, organism-based. Details: dose 150 mg/kg, route intraperitoneal. The conditions noted are these: in vivo. The essentials:
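Male Lister Hooded rats pretreated 30 min before the maximal electroshock threshold test with compound or saline vehicle; picrotoxin served as positive control. Corneal current applied, CC50 about 60-70 mA, 0.1 ms. Brain levels measured in satellite rats sampled immediately after testing.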

Data set [15] concerns Brain. Put plainly: Drug level in Lister Hooded rat assessed per gram of tissue at 1 mg/kg, ip. Type of data set: ADME, organism-based. On the set-up: dose 1 mg/kg, route intraperitoneal. The note with it: in vivo. In outline:
as §2

Data set [16] deals with Cytochrome P450 2C19 (Homo sapiens, UniProt P33261). Kind of data set: Inhibition of human CYP2C19 by fluorescence assay. It is filed as ADME. The essentials:
as §1

The target of data set [17] is Cytochrome P450 3A4 (Homo sapiens, UniProt P08684). Put plainly: Inhibition of human CYP3A4 by fluorescence assay. Type of data set: ADME. The essentials:
as §1

The target of data set [18] is T1, Glutamate receptor 2. Put plainly: Allosteric modulation of human recombinant GluA2 receptor flip isoform expressed in HEK293 cells assessed as potentiation of glutamate-induced calcium influx by Fluo-4/FLIPR method relative to cyclothiazide. Type of data set: cell-based. The essentials: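 Stable GluA2 flip (unedited) cells seeded to confluence 2-3 days before assay; washed in HEPES buffer (145 NaCl, 5 KCl, 2 CaCl2, 1 MgCl2, 5.5 glucose, pH 7.3), loaded with 2 μM Fluo4-AM 60 min at room temperature. FLIPR dual addition: compound 5 min before 100 μM glutamate; fluorescence rise expressed against maximal cyclothiazide response, fitted pEC50 and Asym max; n ≥ 3.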

For data set [19], the system named is Brain. Kind of data set: Drug level in Lister Hooded rat assessed per gram of tissue at 10 mg/kg, ip. The conditions noted are these: in vivo. On the set-up: dose 10 mg/kg, route intraperitoneal. Type of data set: ADME, organism-based. In outline: as §2
The nature of data set [20]: AUC (0 to t) in rat blood at 3 mg/kg, po. Type of data set: ADME, organism-based. Details: dose 3 mg/kg, route oral. The conditions noted are these: whole blood.
A short description of data set [21]: Apparent permeability of the compound. It is filed as ADME. The conditions noted are these: not told. The essentials: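 Artificial membrane permeability: donor holds 10 mM sample in pH 7.05 phosphate buffer with 0.5% hydroxypropylcyclodextrin. Membrane is 1.8% phosphatidylcholine and 1% cholesterol in decane. Donor and acceptor concentrations measured by LCMS after 3 h at room temperature; permeability expressed in nm/s.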

For data set [22], the system named is Rattus norvegicus. Kind of data set: Neurotoxicity in Lister Hooded rat assessed proconvulsant effect at 150 mg/kg, ip by MEST test. The conditions noted are these: in vivo. Type of data set: toxicity, organism-based. On the set-up: dose 150 mg/kg, route intraperitoneal. The essentials:
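Male Lister Hooded rats pretreated with compound, saline vehicle or picrotoxin 30 min before corneal electroshock (CC50 about 60–70 mA, 0.1 ms); tonic and tonic-clonic seizure threshold scored; brain concentrations taken from satellite rats sampled right after testing.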

Data set [23] in a line: Distribution coefficient, log D of the compound. Type of data set: physicochemical. The note with it: octanol/water.
A short description of data set [24]: in vivo. The note with it: rat, brain and blood, po, 3 mg/kg.
Data set [25] is described as follows: Cmax in rat at 3 mg/kg, po. It is filed as ADME, organism-based. Details: dose 3 mg/kg, route oral. The conditions noted are these: in vivo.
Data set [26] concerns Rattus norvegicus. Kind of data set: AUC ( 0 to t) in rat at 3 mg/kg, po. It is filed as ADME, organism-based, Plasma. On the set-up: dose 3 mg/kg, route oral. The note with it: in vivo.
Data set [27] concerns Rattus norvegicus. Kind of data set: Cognitive enhancing effect in Wistar rat assessed as reversal of scopolamine-induced amnesic deficit at 10 to 30 mg/kg, ip by passive avoidance test.

pEC50, pIC50: −log10 of the molar value. Converted amounts (≈) assume the structure as drawn. The source made the active and inactive calls.

The pIC50 is −log10 of the IC50, conventionally taken in molar units. As usually defined, the pEC50 is the negative decadic logarithm of the EC50, by convention in mol/L. A word on the Cmax: it is the highest concentration seen after dosing. Broadly, the solubility (kinetic) is the concentration staying in solution when a stock, usually in DMSO, is diluted into the medium. As a reminder, the CL/F is clearance divided by bioavailability, as obtained after extravascular dosing. As a reminder, the logD is the decadic logarithm of the distribution of all forms, ionised or not, between an organic phase and buffer at a given pH. A high value points to a more lipophilic compound. One may read the AUC(0-t) as the area under the concentration-time curve up to a stated or last time point. Lower therefore signals low exposure. One may read the Papp as a coefficient for how fast a substance crosses the barrier. As usually defined, the Kp is tissue or fluid exposure divided by exposure in the circulation. Broadly, the AUC is the area under the concentration-time curve, a measure of exposure. A higher AUC goes with more exposure.

T1 sequence (P42262 whole entry, canonical isoform): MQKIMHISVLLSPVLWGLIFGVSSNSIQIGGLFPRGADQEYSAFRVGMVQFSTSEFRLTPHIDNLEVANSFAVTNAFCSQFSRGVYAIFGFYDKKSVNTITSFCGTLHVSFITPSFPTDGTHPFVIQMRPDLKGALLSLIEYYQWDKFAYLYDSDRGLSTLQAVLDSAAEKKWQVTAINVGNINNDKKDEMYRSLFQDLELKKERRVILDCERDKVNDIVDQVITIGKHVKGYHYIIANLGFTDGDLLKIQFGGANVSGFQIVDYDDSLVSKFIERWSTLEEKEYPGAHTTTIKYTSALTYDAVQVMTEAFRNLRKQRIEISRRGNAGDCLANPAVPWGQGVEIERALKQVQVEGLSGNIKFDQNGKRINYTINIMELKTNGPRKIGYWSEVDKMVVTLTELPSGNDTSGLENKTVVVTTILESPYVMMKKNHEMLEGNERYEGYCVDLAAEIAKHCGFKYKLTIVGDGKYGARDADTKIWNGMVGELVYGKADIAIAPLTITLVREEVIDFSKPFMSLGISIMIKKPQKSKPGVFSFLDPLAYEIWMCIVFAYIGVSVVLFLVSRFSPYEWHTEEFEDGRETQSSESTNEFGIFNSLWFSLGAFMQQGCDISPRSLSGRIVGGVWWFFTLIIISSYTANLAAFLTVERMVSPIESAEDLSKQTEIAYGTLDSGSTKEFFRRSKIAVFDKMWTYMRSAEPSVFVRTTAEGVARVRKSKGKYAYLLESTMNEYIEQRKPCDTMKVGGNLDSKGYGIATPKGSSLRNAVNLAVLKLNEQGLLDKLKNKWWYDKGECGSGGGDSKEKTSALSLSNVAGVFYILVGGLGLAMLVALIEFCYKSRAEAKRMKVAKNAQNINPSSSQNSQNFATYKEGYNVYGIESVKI
Sequence of Cytochrome P450 2D6 (P10635 whole entry): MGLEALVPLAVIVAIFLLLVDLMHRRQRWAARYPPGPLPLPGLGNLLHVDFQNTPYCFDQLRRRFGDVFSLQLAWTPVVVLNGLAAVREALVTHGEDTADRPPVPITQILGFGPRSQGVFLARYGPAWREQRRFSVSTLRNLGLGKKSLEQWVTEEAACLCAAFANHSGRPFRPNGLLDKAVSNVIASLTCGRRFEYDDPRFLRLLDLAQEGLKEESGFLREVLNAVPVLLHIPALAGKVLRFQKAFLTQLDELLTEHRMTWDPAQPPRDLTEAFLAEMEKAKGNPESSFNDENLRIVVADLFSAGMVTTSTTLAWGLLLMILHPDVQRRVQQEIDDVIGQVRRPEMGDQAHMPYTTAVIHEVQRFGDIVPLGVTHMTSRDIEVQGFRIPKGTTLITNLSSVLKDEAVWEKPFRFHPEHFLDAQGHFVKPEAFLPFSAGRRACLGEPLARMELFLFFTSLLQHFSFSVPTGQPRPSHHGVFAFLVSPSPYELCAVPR
Sequence of Cytochrome P450 3A4 (P08684 whole entry): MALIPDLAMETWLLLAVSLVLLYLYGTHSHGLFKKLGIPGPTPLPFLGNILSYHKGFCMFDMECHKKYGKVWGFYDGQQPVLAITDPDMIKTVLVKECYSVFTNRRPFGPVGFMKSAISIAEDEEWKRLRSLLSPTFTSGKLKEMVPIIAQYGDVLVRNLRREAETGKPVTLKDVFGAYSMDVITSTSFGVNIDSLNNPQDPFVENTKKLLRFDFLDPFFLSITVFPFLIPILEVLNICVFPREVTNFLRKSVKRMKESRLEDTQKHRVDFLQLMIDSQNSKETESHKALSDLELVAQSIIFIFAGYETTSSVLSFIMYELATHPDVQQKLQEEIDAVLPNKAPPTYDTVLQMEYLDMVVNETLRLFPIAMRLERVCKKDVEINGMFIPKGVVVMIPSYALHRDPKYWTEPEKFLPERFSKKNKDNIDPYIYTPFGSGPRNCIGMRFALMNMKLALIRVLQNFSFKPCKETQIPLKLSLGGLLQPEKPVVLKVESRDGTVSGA
Sequence of Cytochrome P450 2C19 (P33261 whole entry): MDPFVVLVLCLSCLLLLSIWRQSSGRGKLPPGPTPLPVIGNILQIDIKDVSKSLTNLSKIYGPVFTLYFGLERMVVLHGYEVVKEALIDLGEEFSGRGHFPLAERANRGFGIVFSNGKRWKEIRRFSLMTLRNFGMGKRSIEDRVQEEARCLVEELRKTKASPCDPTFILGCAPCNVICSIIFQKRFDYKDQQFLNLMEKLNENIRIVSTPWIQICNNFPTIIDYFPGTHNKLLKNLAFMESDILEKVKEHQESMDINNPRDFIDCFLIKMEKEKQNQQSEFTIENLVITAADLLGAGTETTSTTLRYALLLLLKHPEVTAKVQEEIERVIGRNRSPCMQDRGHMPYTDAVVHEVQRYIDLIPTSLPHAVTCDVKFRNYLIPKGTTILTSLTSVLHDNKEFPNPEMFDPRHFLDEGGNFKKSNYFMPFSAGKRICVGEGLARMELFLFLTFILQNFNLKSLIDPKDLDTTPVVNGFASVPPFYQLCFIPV
Sequence of Cytochrome P450 2C9 (P11712 whole entry): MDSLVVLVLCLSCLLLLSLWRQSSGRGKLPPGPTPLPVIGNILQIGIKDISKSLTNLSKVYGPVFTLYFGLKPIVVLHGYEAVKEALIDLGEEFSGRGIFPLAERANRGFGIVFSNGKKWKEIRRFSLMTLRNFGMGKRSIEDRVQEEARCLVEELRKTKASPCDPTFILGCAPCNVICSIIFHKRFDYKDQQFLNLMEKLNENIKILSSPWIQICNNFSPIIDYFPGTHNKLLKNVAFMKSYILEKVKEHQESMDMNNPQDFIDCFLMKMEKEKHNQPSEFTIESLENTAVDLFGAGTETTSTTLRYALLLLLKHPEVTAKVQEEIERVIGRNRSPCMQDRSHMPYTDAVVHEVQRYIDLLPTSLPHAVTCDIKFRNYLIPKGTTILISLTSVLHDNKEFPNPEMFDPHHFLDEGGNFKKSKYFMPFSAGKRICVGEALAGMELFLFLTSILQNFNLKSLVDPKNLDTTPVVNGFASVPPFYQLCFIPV

Turning to `O=C1CCCN1Cc1c(F)cc(-n2nc(C(F)(F)F)c3c2CCOC3)cc1F`, the pIC50 in data set [1], in data set [3], in data set [5], in data set [16] and in [17] was less than 5.00 in each case. In data set [2], the pEC50 was 4.70. In addition, the Cmax in [4] was determined as 76 ng/mL. For the same compound, the “Brain tissue binding (% bound)” value in [6] amounted to 96.3%. In [7], this compound gave a solubility (kinetic) of 207 µg/mL (≈ 516 µM). Moreover, the CL/F in data set [8] was 22 mL/min/kg. In data set [9], this compound had a logD of 2.5. The Drug uptake is reported as 22 ng/g in [10]; 386 ng/g in data set [11]; 8988 ng/g in data set [14]; 79 ng/g in data set [15]; 1413 ng/g in [19]. Further, in [12], the fraction unbound is 0.064. Further, the outcome in data set [13] was Active. Also, the results for the Activity in [18] and in [22] were 120% and “Non-toxic”, respectively. Further, the AUC(0-t) in data set [20] turned out to be 481 ng·h/mL. Besides, the Papp in data set [21] is 47 ×10⁻⁶ cm/s.

In turn, `CN(C)C(=O)c1ccc(-n2nc(C(F)(F)F)c3c2CCCC3)cc1` showed a pIC50 in data set [1] of 5.22. In addition, the pEC50 in data set [2] is 4.60. For the same compound, the pH-dependent lipophilicity (logD) in data set [23] is 3. Moreover, in data set [6], the “Brain tissue binding (% bound)” value amounted to 98.2%. Moreover, the Kp in [24] turned out to be 1.3. Besides, the concentration in data set [25] peaked (Cmax) at 50 ng/mL. The same compound displayed a kinetic solubility in [7] of 138 µg/mL (≈ 409 µM). Further, the fraction unbound in data set [12] is 0.048. This compound yielded an AUC in data set [26] of 78 ng·h/mL. In data set [18], the Activity turned out to be 94%.

Regarding `O=C(c1ccc(-n2nc(C(F)(F)F)c3c2CCOC3)cc1)N1CCCC1`, the pIC50 in [1], in data set [3], in data set [5], in [16] and in data set [17] was less than 5.00 throughout. Besides, the pEC50 in [2] is less than 4.70. In addition, the Cmax in data set [4] worked out at 551 ng/mL. Moreover, in [6], the “Brain tissue binding (% bound)” value is 88.4%. In addition, the kinetic solubility in [7] is 192 µg/mL (≈ 526 µM). In data set [8], this compound returned a CL/F of 6 mL/min/kg. This compound registered a logD in data set [9] of 2.4. The Drug uptake in data set [11] is 983 ng/g; in data set [14], 22525 ng/g; in [15], 228 ng/g; in [19], 2609 ng/g. Moreover, the fraction unbound in data set [12] was 0.137. Moreover, in [27], the result was Active. Besides, the figures for the Activity in [18] and in data set [22] were 81% and “Non-toxic”, respectively. This compound came in with an AUC(0-t) in data set [20] of 1330 ng·h/mL. Moreover, in data set [21], the Papp stood at 49.5 ×10⁻⁶ cm/s.
